Measured values taken from ChEMBL document CHEMBL3580605, “Melampodium leucanthum, a source of cytotoxic sesquiterpenes with antimitotic activities” (J Nat Prod, 2015).
The source made the active and inactive calls. The rule behind the calls is not given here.

Key:
[1] = system: PC-3; experiment: Growth inhibition of human PC3 cells by sulforhodamine B assay; assay type: functional, cell-based
Outline: (§1)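 SRB assay. DU 145 cells were grown in IMEM with 10% FBS and gentamicin, PC-3 in RPMI 1640 with 10% FBS and gentamicin, and HeLa in BME with 10% FBS and gentamicin. Cytotoxicity was read as a fall in cell density below the density at the time of drug addition. Each concentration was tested in triplicate, n = 2–9 independent experiments. IC50 is the concentration giving 50% inhibition of proliferation versus vehicle control, interpolated from a 4-parameter nonlinear regression; mean ± SE.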

[2] = system: HeLa; experiment: Growth inhibition of human HeLa cells by sulforhodamine B assay; assay type: functional, cell-based; outline: as §1
[3] = system: A10; experiment: Growth inhibition of rat A10 cells by sulforhodamine B assay; assay type: cell-based
[4] = biological target: Serine/threonine-protein kinase PLK1 (Homo sapiens) (UniProt P53350); experiment: Inhibition of PLK1 Thr210 phosphorylation in human HeLa cells at 10 uM by immunoblotting method; assay type: cell-based
Sequence of Serine/threonine-protein kinase PLK1 (Homo sapiens) (P53350 whole entry): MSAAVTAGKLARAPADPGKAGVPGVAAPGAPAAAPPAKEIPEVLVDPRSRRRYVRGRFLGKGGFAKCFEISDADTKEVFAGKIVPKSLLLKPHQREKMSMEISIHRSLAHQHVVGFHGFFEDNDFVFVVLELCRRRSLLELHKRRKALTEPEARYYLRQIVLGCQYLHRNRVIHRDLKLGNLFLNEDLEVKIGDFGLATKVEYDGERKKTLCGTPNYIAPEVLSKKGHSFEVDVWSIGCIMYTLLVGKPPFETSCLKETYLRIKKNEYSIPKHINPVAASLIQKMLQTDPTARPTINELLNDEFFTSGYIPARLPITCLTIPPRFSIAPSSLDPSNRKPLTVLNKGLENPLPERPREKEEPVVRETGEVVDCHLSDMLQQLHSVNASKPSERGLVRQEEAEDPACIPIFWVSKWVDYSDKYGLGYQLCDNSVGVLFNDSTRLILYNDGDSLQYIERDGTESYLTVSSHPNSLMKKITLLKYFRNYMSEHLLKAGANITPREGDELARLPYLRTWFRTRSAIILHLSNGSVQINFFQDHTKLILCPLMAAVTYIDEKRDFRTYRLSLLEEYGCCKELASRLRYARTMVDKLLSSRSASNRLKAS
Outline: (§2)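 HeLa and DU 145 cells were given vehicle, 100 nM BI 2536 or 10 µM test compounds. Lysed and immunoblotted for total PLK1 and phospho-Thr210-PLK1.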

[5] = system: PC-3; experiment: Induction of aberrant bipolar mitotic spindles in human PC3 cells at 7.5 uM incubated for 18 hrs by indirect immunofluorescence microscopy; assay type: functional, cell-based
Outline: (§3)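 Cells adhered overnight on glass coverslips, then were treated for 18 h. They were fixed in cold methanol (4 °C, 5 min) and blocked with 10% bovine calf serum for 20 min. Stained with monoclonal anti-β-tubulin (1:400, 2 h, 37 °C), then FITC anti-mouse IgG (1:200, 1 h, 37 °C), and 0.1 µg/mL DAPI. Spindles scored by indirect immunofluorescence; BI2536 at 100 nM served as positive control.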

[6] = biological target: Serine/threonine-protein kinase PLK1 (Homo sapiens) (UniProt P53350); experiment: Inhibition of PLK1 Thr210 phosphorylation in human DU145 cells at 10 uM by immunoblotting method; assay type: cell-based; details: DU-145; outline: as §2
[7] = system: PC-3; experiment: Induction of monopolar mitotic spindles in human PC3 cells at 7.5 uM incubated for 18 hrs by indirect immunofluorescence microscopy; assay type: functional, cell-based; outline: as §3
[8] = system: HeLa; experiment: Induction of monopolar mitotic spindles in human HeLa cells at 7.5 uM incubated for 18 hrs by indirect immunofluorescence microscopy; assay type: functional, cell-based; outline: as §3
[9] = biological target: T1, Tubulin (Sus scrofa) (UniProt P02554+P02550); experiment: Inhibition of porcine tubulin polymerization at 10 uM incubated for 1 hr by turbidimetry; assay type: protein assay
T1 sequence (P02550 whole entry, looked up): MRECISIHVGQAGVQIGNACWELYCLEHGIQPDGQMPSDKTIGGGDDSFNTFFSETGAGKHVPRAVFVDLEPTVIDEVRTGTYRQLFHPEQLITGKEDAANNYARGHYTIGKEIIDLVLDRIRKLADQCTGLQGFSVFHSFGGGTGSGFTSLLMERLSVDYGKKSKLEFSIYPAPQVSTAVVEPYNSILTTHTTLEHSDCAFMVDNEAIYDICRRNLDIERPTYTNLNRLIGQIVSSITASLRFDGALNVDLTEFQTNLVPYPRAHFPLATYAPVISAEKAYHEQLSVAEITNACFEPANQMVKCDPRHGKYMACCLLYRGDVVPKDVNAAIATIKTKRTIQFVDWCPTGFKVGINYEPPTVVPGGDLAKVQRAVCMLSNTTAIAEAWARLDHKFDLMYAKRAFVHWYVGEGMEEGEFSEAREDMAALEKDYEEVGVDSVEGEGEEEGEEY
T1 sequence (P02554 whole entry, looked up): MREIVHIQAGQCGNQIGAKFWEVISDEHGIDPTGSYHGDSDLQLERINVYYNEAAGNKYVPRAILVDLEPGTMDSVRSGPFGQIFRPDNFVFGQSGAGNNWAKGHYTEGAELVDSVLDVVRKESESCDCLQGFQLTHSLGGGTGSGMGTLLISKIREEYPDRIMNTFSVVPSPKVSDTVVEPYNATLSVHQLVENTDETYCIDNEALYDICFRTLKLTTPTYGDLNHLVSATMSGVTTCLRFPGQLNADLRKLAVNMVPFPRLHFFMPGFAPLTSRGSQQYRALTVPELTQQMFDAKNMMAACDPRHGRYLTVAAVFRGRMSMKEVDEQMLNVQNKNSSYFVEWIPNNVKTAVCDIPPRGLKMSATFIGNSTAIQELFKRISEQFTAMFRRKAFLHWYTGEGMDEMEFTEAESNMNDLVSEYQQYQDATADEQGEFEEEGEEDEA

[10] = system: HeLa; experiment: Induction of apoptosis in human HeLa cells assessed as increase in PARP cleavage at 10 uM after 24 hrs by immunoblotting method; assay type: functional, cell-based
Outline: (§4)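 HeLa and DU 145 cells were given vehicle, BI2536 (100 nM) or test compounds (10 µM) for 24 h. Lysed with protease inhibitors; equal protein run on SDS-PAGE, transferred to PVDF, and probed for cleaved PARP (1:1000) with actin as loading control; ECL detection.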

[11] = system: SK-OV-3; experiment: Growth inhibition of human SKOV3 cells by sulforhodamine B assay; assay type: functional, cell-based
Outline: (§5)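 Isogenic ovarian pair: parental SK-OV-3 and its Pgp-expressing single-cell clone SK-OV-3/MDR-1-M6/6, tested by SRB assay. IC50 is interpolated from a 4-parameter nonlinear regression against vehicle control. Rr = IC50 in M6/6 divided by IC50 in SK-OV-3.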

[12] = system: SK-OV-3; experiment: Resistance index, ratio of IC50 for human SKOV3-MDR1-M6/6 cells to IC50 for human SKOV3 cells; assay type: functional; outline: as §5
[13] = system: HeLa; experiment: Induction of aberrant bipolar mitotic spindles in human HeLa cells at 7.5 uM incubated for 18 hrs by indirect immunofluorescence microscopy; assay type: functional, cell-based; outline: as §3
[14] = system: DU-145; experiment: Inhibition of PLK1 protein accumulation in human DU145 cells at 10 uM by immunoblotting method; assay type: functional, cell-based; outline: as §2
[15] = system: DU-145; experiment: Induction of apoptosis in human DU145 cells assessed as increase in PARP cleavage at 10 uM after 24 hrs by immunoblotting method; assay type: functional, cell-based; outline: as §4
[16] = system: DU-145; experiment: Growth inhibition of human DU145 cells by sulforhodamine B assay; assay type: functional, cell-based; outline: as §1
[17] = system: DU-145; experiment: Inhibition of colony formation of human DU145 cells incubated for 4 hrs followed by drug wash-out and measured after 14 days post drug wash-out by crystal violet staining based clonogenic assay; assay type: functional, cell-based
Outline: (§6)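 300 DU 145 cells were allowed to adhere, then exposed to vehicle (0.5% DMSO final) or compound for 4 h. Washed with DPBS and regrown in fresh medium. Fixed and stained with 0.5% crystal violet in 10% methanol; colonies counted. Legend states 9 days, methods 14 days. One-way ANOVA with Dunnett's post-hoc test; n = 2–9 experiments.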

[18] = system: HeLa; experiment: Inhibition of PLK1 protein accumulation in human HeLa cells at 10 uM by immunoblotting method; assay type: functional, cell-based; outline: as §2
[19] = system: SK-OV-3; experiment: Growth inhibition of human SKOV3-MDR1-M6/6 cells by sulforhodamine B assay; assay type: functional, cell-based; outline: as §5
[20] = system: HeLa; experiment: Inhibition of PLK1 protein accumulation in human HeLa cells at 100 nM by immunoblotting method; assay type: functional, cell-based; outline: as §2
[21] = system: HeLa; experiment: Induction of monopolar mitotic spindles in human HeLa cells at 100 nM incubated for 18 hrs by indirect immunofluorescence microscopy; assay type: functional, cell-based; outline: as §3
[22] = system: PC-3; experiment: Induction of monopolar mitotic spindles in human PC3 cells at 100 nM incubated for 18 hrs by indirect immunofluorescence microscopy; assay type: functional, cell-based; outline: as §3
[23] = system: DU-145; experiment: Inhibition of PLK1 protein accumulation in human DU145 cells at 100 nM by immunoblotting method; assay type: functional, cell-based; outline: as §2
[24] = system: DU-145; experiment: Induction of apoptosis in human DU145 cells assessed as increase in PARP cleavage at 100 nM after 24 hrs by immunoblotting method; assay type: functional, cell-based; outline: as §4
[25] = system: HeLa; experiment: Induction of apoptosis in human HeLa cells assessed as increase in PARP cleavage at 100 nM after 24 hrs by immunoblotting method; assay type: functional, cell-based; outline: as §4
[26] = system: PC-3; experiment: Induction of monopolar mitotic spindles in human PC3 cells at 25 uM incubated for 18 hrs by indirect immunofluorescence microscopy; assay type: functional, cell-based; outline: as §3
[27] = system: HeLa; experiment: Induction of monopolar mitotic spindles in human HeLa cells at 25 uM incubated for 18 hrs by indirect immunofluorescence microscopy; assay type: functional, cell-based; outline: as §3
[28] = system: DU-145; experiment: Inhibition of colony formation of human DU145 cells at 5 to 20 uM incubated for 4 hrs followed by drug wash-out and measured after 9 days post drug wash-out by crystal violet staining based clonogenic assay; assay type: functional, cell-based; outline: as §6
[29] = system: HeLa; experiment: Induction of aberrant bipolar mitotic spindles in human HeLa cells at 25 uM incubated for 18 hrs by indirect immunofluorescence microscopy; assay type: functional, cell-based; outline: as §3
[30] = system: PC-3; experiment: Induction of aberrant bipolar mitotic spindles in human PC3 cells at 25 uM incubated for 18 hrs by indirect immunofluorescence microscopy; assay type: functional, cell-based; outline: as §3
[31] = system: DU-145; experiment: Selectivity index, ratio of IC50 for human PC3 cells to IC50 for human DU145 cells; assay type: functional
Outline: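 Ratio of SRB IC50 values from PC-3 and DU 145 prostate cells, each measured by 4-parameter nonlinear regression of triplicate concentration-response data.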

[32] = system: HeLa; experiment: Induction of monopolar mitotic spindles in human HeLa cells at 10 uM incubated for 18 hrs by indirect immunofluorescence microscopy; assay type: functional, cell-based; outline: as §3
[33] = system: PC-3; experiment: Induction of monopolar mitotic spindles in human PC3 cells at 10 uM incubated for 18 hrs by indirect immunofluorescence microscopy; assay type: functional, cell-based; outline: as §3
[34] = biological target: T1, Tubulin (Sus scrofa); experiment: Inhibition of porcine tubulin polymerization at 10 to 100 uM incubated for 1 hr by turbidimetry; assay type: protein assay
[35] = system: PC-3; experiment: Induction of cell cycle arrest in human PC3 cells at 1.5 uM to 5 uM incubated for 18 hrs by flow cytometry method; assay type: functional, cell-based
Outline: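 PC-3 cells were treated with vehicle (DMSO) or compound for 18 h. Stained with Krishan's reagent (propidium iodide), and DNA content read by flow cytometry for cell cycle distribution.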

[36] = system: PC-3; experiment: Induction of aberrant bipolar mitotic spindles in human PC3 cells at 10 uM incubated for 18 hrs by indirect immunofluorescence microscopy; assay type: functional, cell-based; outline: as §3
[37] = system: HeLa; experiment: Induction of aberrant bipolar mitotic spindles in human HeLa cells at 10 uM incubated for 18 hrs by indirect immunofluorescence microscopy; assay type: functional, cell-based; outline: as §3

Structure (SMILES)	IC50 [1]	IC50 [2]	IC50 [3]	inhibition [4]	inhibition [6]	inhibition [9]	Activity [10]	IC50 [11]	Ratio IC50 [12]	inhibition [14]	Activity [15]	IC50 [16]	inhibition [17]	inhibition [18]	IC50 [19]	further results
C=C1C(=O)O[C@H]2[C@H]1[C@H](OC(=O)[C@@]1(C)O[C@H]1C)[C@H](OC(C)=O)/C(C(=O)OC)=C\[C@H]1O[C@H]1[C@]1(C)O[C@H]21	3100 nM	1900 nM	1100 nM	inactive	inactive	Active	Active	820 nM	2.4	inactive	Active	2600 nM	Dose-dependent effect	inactive	2000 nM	Activity [5]: Active; Activity [7]: Active; Activity [8]: Active; Activity [13]: Active
CC[C@@H]1C(=O)N(C)c2cnc(Nc3ccc(C(=O)NC4CCN(C)CC4)cc3OC)nc2N1C1CCCC1																inhibition [20]: Active; Activity [21]: Active; Activity [22]: Active; inhibition [23]: Active; Activity [24]: Active; Activity [25]: Active
C=C1C(=O)O[C@H]2[C@H]1[C@H](OC(=O)[C@@]1(C)O[C@H]1C)[C@H](OC(C)=O)/C(C(=O)OC)=C\C[C@@H](O)[C@]1(C)O[C@H]21	8700 nM	3800 nM	3000 nM	inactive	inactive	Active	Active	1700 nM	2.6	inactive	Active	5900 nM	Dose-dependent effect	inactive	4400 nM	Activity [26]: Active; Activity [27]: Active; inhibition [28]: Active; Activity [29]: Active; Activity [30]: Active
C=C1C(=O)O[C@H]2[C@H]1[C@H](OC(=O)[C@@]1(C)O[C@H]1C)[C@@H](OC(C)=O)[C@@]1(C(=O)OC)C=CC=C(C)[C@H]21	670 nM											180 nM				Ratio IC50 [31]: 3.7
C=C1C(=O)O[C@H]2[C@H]1[C@H](OC(=O)[C@@]1(C)O[C@H]1C)[C@H](OC(C)=O)/C(C(=O)OC)=C\C=C/[C@]1(C)O[C@H]21	1700 nM	1700 nM	1700 nM	inactive	inactive		Active	570 nM	2.5	inactive	Active	1800 nM	Dose-dependent effect	inactive	1400 nM	Activity [32]: Active; Activity [33]: Active; inhibition [34]: Active; Activity [35]: inactive; Activity [36]: Active; Activity [37]: Active
CC(=O)O[C@H]1C(=O)[C@@]2(C)[C@H]([C@H](OC(=O)c3ccccc3)[C@]3(O)C[C@H](OC(=O)[C@H](O)[C@@H](NC(=O)c4ccccc4)c4ccccc4)C(C)=C1C3(C)C)[C@]1(OC(C)=O)CO[C@@H]1C[C@@H]2O [PACLITAXEL]	40 nM	3.5 nM						6.2 nM	162.9			4 nM			1010 nM	
